# NSD2 HMT inh: NSD2 (human) methyltransferase inhibition; inhibition, % at 12.5 µM; actives 0.54% (n = 310,000); NSD2 peptide methylation, AlphaScreen, 120 min; O96028; in the data active = inhibition above about 50%
# FN deposition inh: fibronectin deposition inhibition; AH1F fibroblasts, Alexa488-fibronectin deposition fluorescence, overnight; inhibition, % at 12.6 µM; actives 0.086% (n = 350,000); AID 743247;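 active = mean inhibition across replicates of 30% or more, regardless of how many single replicates reach that level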;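 also: positive control wells lacked labelled fibronectin entirely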
#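 Test system: AH1F fibroblast monolayer depositing Alexa488-labelled fibronectin into matrix. Input: 10000 cells per well. Technique: fluorescence, ex 485 nm, em 525 nm. Buffer or medium: DMEM plus 2% serum, read in PBS. Timing: 1 h cell adhesion before compound, then overnight fibronectin incubation. Compound: single dose, pinned. Read-out basis: inhibition from reduced deposited-fibronectin fluorescence.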
# NPR1 activator: GC-A (human) enzyme activation. activation, % at 10 µM. actives 0.14% (n = 370,000). HEK293 GC-A cells, cGMP TR-FRET, EC30 ANP; 0% at EC30 ANP, 100% saturating ANP; in the data active = activation above about 40%
# NPR2 activator: GC-B (human) receptor activation; activation, % at 10 µM; AID 1920062; HEK293-GC-B cells, CNP EC30, cGMP TR-FRET; 0% at EC30 CNP, 100% saturating CNP; actives 0.11% (n = 370,000);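 active = activation at 10 µM reaching about 35% in either raw or pattern-adjusted values, limit read from the data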
# CaV13 FRET inh: Primary screen for inhibitors of IQ motif and Ca2+-dependent inactivation inhibitor domain binding in CACNA1D, Förster resonance energy transfer in living cells, …; HEK cells, CFP/YFP FRET ICDI-IQ, plate reader, 10 min; percent FRET-ratio fall versus neutral wells; inhibition, % at 12.3 µM; actives 0.098% (n = 340,000);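 active = mean replicate inhibition of at least 30% and at least 1% of replicates passing that level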;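 also: 0% = median of the neutral control wells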
# Casp6 inh: inhibitors of human caspase-6. purified caspase-6, Z-VEID-R110 cleavage fluorescence. P55212. actives 0.53% (n = 350,000). AID 686996. inhibition, % at 12.5 µM;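 active = mean inhibition across replicates at least about 35%, with every replicate also reaching that limit, limit read from the data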;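 also: 0% = median of neutral control wells and 100% = no fluorescence left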
# Alpha artifact: interferes with AlphaScreen signal, flagging NSD2 false positives. shares compounds with NSD2 HMT inh. AlphaScreen artifact counterscreen, preloaded methylated H4 peptide. AC35, µM (doses to about 10 µM), without a hit: top-dose activity change, negative = signal loss. actives 9.4% (n = 1,500). AID 1053174; call rule not given here
# The depositor's hits bear a star; nt = no result shown. In the library only some 0.99% were active in any assay of this set; here they are far more common.
SMILES,NSD2 HMT inh,FN deposition inh,NPR1 activator,NPR2 activator,CaV13 FRET inh,Casp6 inh,Alpha artifact
COc1ccc(-c2c(C#N)c(C)nc3c2C(=O)c2ccccc2-3)cc1,-3,1,3,-5,-4,nt,nt
COc1ccc([C@H]2C[C@H]3C(Br)=CC2C(=O)[C@]32CO2)cc1OC,nt,nt,nt,nt,nt,1,nt
CC1=NOC(=O)/C1=C\c1ccc(-c2ccc(Cl)c(C(=O)O)c2)o1,84*,1,-2,-2,-3,31,-7%
CC(/C=C1\SC(=S)N(NS(=O)(=O)c2ccc(C)cc2)C1=O)=C\c1ccccc1,73*,2,-11,-4,-4,0,-11%
Cc1cc(OCC(=O)Nc2ccccc2N2CCCCC2)ccc1C(C)C,77*,-6,4,2,-6,-4,-1%
COc1cccc(NC(=O)COC(=O)c2n[nH]c3ccccc23)c1,0,nt,nt,nt,nt,nt,nt
COc1ccc(-c2cn[nH]c2N)cc1,63*,nt,-1,-2,nt,nt,-3%
C[C@H]1CN([C@@H](C)CO)C(=O)c2cccc(NS(=O)(=O)c3ccc(Cl)cc3)c2O[C@H]1CN(C)S(C)(=O)=O,nt,nt,nt,nt,nt,1,nt
COc1ccccc1CNC(=O)C[C@H]1C[C@H]2c3cc(NS(C)(=O)=O)ccc3O[C@H]2[C@@H](CO)O1,nt,-11,nt,nt,nt,-2,nt
C[C@@H]1CN([C@@H](C)CO)C(=O)Cc2cc(NS(=O)(=O)c3ccccc3)ccc2O[C@H]1CN(C)C(=O)Nc1ccc(C(F)(F)F)cc1,nt,nt,nt,nt,nt,2,nt
CCCC(=O)Nc1ccc(C(=O)O)cc1NC(=O)CCC,72*,-8,-6,4,-4,nt,-2%
COc1ccc(C2CCc3cc4c(cc3C2=NOC(C)=O)OCO4)cc1OC (stereo unspecified),58*,16,9,2,-15,2,-7%
CC(=O)Nc1ccc(Nc2cc(-c3ccccc3)nc3ncnn23)cc1,-5,0,-2,-8,-2,5,nt
C[C@H]1CN([C@@H](C)CO)S(=O)(=O)c2ccc(-c3cncnc3)cc2O[C@H]1CN(C)Cc1cccnc1,nt,nt,nt,nt,nt,-1,nt
C/C(=N\NC(=O)CSc1nc2ccccc2o1)c1ccc(O)cc1,51*,nt,4,-3,-6,1,-5%
Cc1cc(NC(=S)NC(=O)C2CCCC2)ccc1Br,-4,nt,nt,nt,nt,nt,nt
COc1ccc(S(=O)(=O)Nc2cccc(C(C)=O)c2)cc1Br,-2,21,-5,-7,-5,-3,nt
CCN(Cc1ccccc1)Cc1c(C)[nH]c2c(C)c(C)ccc2c1=O,56*,10,0,2,-6,nt,-6%
Nc1c(/C=C2/C=CC(=O)C(O)=C2)c(=O)nc2sc(CC(=O)N3CCOCC3)nn12,114*,-4,1,5,-8,28,3.6µM*
O=C(N/N=C/c1cc2c(cc1[N+](=O)[O-])OCO2)c1ccccn1,53*,nt,1,4,-7,5,-4%
CN(C)CCNc1ncnc2oc(-c3ccccc3)c(-c3ccccc3)c12,51*,0,-43,-11,-5,-10,-6%
Fc1ccccc1NC(=S)Nc1cccc2cnccc12,99*,nt,0,0,-7,27,-4%
O=c1c2ccc([N+](=O)[O-])cc2sn1-c1ccccc1,59*,nt,nt,nt,nt,nt,-11%
CO[C@@H]1CN(C)C(=O)c2cc(NC(=O)c3ccno3)ccc2OC[C@H](C)NC[C@@H]1C,nt,6,nt,nt,nt,1,nt
O=C(O)C=C1C2CC3CC(C2)CC1C3,50*,nt,-2,-7,-9,nt,-4%
O=C(NCC[C@@H]1CC[C@@H](NS(=O)(=O)Cc2ccccc2)[C@@H](CO)O1)C1CCC1,nt,nt,nt,nt,nt,1,nt

# Screening results from PubChem BioAssay.
